Legend:
Liver microsome = test: Drug metabolism in Sprague-Dawley rat liver microsomes assessed as formation of 3-(4-((6-methoxy-1-methyl-1H-benzo[d]imidazol-2-yl)methoxy)phenyl)-2-(methylthio)propanamide at 20 uM after 2 hrs by radio-HPLC/LC-MS/MS analysis in presence of NADPH-generating system/SAM; assay type: ADME
[1] = biological target: T1, UDP-glucuronosyltransferase 1A1 (Homo sapiens, UniProt P22309); test: Activity of human UGT1A1 expressed in microsomes isolated from baculovirus infected insect cell assessed as enzyme-mediated 2-mercapto-3-(4-((6-methoxy-1-methyl-1H-benzo[d]imidazol-2-yl)methoxy)phenyl)propanoic acid formation at 20 uM after 4 hrs by radio-HPLC/LC-MS/MS analysis in presence of UDPGA; assay type: ADME
T1 sequence (P22309 whole entry): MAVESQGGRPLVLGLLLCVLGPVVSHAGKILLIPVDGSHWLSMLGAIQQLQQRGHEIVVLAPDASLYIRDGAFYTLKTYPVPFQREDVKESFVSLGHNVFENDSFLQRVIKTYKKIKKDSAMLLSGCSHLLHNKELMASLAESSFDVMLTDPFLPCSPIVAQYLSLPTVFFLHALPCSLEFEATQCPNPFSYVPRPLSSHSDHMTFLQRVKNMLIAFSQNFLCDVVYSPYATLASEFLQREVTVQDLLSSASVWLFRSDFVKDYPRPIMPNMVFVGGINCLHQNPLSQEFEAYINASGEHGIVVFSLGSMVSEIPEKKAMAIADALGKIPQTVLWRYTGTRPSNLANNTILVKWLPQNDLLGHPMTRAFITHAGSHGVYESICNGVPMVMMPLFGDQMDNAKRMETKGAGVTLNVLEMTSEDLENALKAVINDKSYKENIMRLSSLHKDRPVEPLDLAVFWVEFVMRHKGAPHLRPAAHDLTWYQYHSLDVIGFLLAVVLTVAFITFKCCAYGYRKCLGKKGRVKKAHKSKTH
Summary of the method: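 Alamethicin (50 μg/mg protein, 15 min on ice) pretreated expressed human UGT microsomes (1 mg/ml protein) from baculovirus-infected insect cells. Incubation with [¹⁴C]rivoglitazone (20 μM) in 100 mM Tris-HCl (pH 7.5) with 10 mM MgCl₂, started by 5 mM UDPGA, 4 h at 37°C with shaking. UGT insect-cell control supersomes were run alongside. Acetonitrile stop, concentrated supernatant analysed by radio-HPLC, LC-MS and LC-MS/MS.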

Plasma = test: Drug metabolism in po dosed monkey plasma assessed as formation of 5-(4-((6-methoxy-1H-benzo[d]imidazol-2-yl)methoxy)benzyl)thiazolidine-2,4-dione; assay type: ADME, organism-based, Macaca mulatta; conditions: rhesus monkey, in vivo
Cytochrome P450 2C9 = Cytochrome P450 2C9 (Homo sapiens, UniProt P11712); test: Activity of human CYP2C9 expressed in microsomes isolated from baculovirus infected insect cell assessed as enzyme-mediated 2-((4-((2,4-dioxothiazolidin-5-yl)methyl)phenoxy)methyl)-1-methyl-1H-benzo[d]imidazol-6-yl hydrogen sulfate formation at 20 uM after 2 hrs by radio-HPLC/LC-MS/MS analysis; assay type: ADME
Summary of the method: (§1)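 Baculovirus-insect-cell microsomes expressing the human CYP (1 mg/ml protein) were incubated with [14C]rivoglitazone (20 μM) in 50 mM potassium phosphate (pH 7.4) or 100 mM Tris-HCl (pH 7.5) with an NADPH-generating system (2 mM NADP+, 20 mM glucose 6-phosphate, 2 units/ml G6PDH, 10 mM MgCl2) for 2 h at 37°C. Insect-cell control supersomes served as the control. Reactions were stopped with acetonitrile, and the concentrated supernatants were analysed by radio-HPLC, LC-MS and LC-MS/MS.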

Cytochrome P450 2D6 = Cytochrome P450 2D6 (Homo sapiens, UniProt P10635); test: Activity of human CYP2D6 expressed in microsomes isolated from baculovirus infected insect cell assessed as enzyme-mediated 2-((4-((2,4-dioxothiazolidin-5-yl)methyl)phenoxy)methyl)-1-methyl-1H-benzo[d]imidazol-6-yl hydrogen sulfate formation at 20 uM after 2 hrs by radio-HPLC/LC-MS/MS analysis; assay type: ADME; summary of the method: as §1
[2] = Drug metabolism in cynomolgus monkey liver microsomes assessed as formation of 3-(4-((6-methoxy-1-methyl-1H-benzo[d]imidazol-2-yl)methoxy)phenyl)-2-(methylsulfonyl)propanamide at 20 uM after 2 hrs by radio-HPLC/LC-MS/MS analysis in presence of NADPH-generating system/SAM; assay type: ADME, Macaca fascicularis
[3] = biological target: T2, UDP-glucuronosyltransferase 1A3 (Homo sapiens, UniProt P35503); test: Activity of human UGT1A3 expressed in microsomes isolated from baculovirus infected insect cell assessed as enzyme-mediated (2S,3S,4S,5R,6R)-6-((1-carboxy-2-(4-((6-methoxy-1-methyl-1H-benzo[d]imidazol-2-yl)methoxy)phenyl)ethylthio)carbonylamino)-3,4,5-trihydroxytetrahydro-2H-pyran-2-carboxylic acid formation at 20 uM after 4 hrs by radio-HPLC/LC-MS/MS analysis in presence of NADPH-generating system/SAM; assay type: ADME
T2 sequence (P35503 whole entry): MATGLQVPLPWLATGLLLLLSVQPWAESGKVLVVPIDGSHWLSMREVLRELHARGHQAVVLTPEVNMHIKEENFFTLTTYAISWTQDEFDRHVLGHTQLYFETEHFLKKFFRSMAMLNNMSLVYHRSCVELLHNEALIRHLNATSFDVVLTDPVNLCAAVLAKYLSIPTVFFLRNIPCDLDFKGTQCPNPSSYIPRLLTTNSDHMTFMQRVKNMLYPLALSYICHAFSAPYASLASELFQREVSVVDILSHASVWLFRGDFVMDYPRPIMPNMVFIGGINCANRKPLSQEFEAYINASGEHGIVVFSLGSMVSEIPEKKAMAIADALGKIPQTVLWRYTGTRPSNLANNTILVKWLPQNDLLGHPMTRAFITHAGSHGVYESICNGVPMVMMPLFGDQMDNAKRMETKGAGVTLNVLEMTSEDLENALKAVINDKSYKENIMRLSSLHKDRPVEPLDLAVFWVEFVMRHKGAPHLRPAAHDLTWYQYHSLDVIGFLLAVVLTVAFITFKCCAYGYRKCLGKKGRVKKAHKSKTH

Cytochrome P450 3A4 = Cytochrome P450 3A4 (Homo sapiens, UniProt P08684); test: Activity of human CYP3A4 expressed in microsomes isolated from baculovirus infected insect cell assessed as enzyme-mediated 3-(4-((6-methoxy-1-methyl-1H-benzo[d]imidazol-2-yl)methoxy)phenyl)-2-(methylthio)propanamide formation at 20 uM after 2 hrs by radio-HPLC/LC-MS/MS analysis in presence of NADPH-generating system/SAM; assay type: ADME
Cytochrome P450 3A5 = Cytochrome P450 3A5 (Homo sapiens, UniProt P20815); test: Activity of human CYP3A5 expressed in microsomes isolated from baculovirus infected insect cell assessed as enzyme-mediated 2-amino-3-((1-carboxy-2-(4-((6-methoxy-1-methyl-1H-benzo[d]imidazol-2-yl)methoxy)phenyl)ethyl)disulfanyl)propanoic acid formation at 20 uM after 2 hrs by radio-HPLC/LC-MS/MS analysis; assay type: ADME; summary of the method: as §1
[4] = Drug metabolism in monkey hepatocytes assessed as formation of 5-(4-((6-methoxy-1H-benzo[d]imidazol-2-yl)methoxy)benzyl)thiazolidine-2,4-dione at 30 uM after 3 hrs by radio-HPLC/LC-MS/MS analysis in presence of NADPH-generating system and NADPH-generating system/SAM; conditions: cynomolgus monkey

Cytochrome P450 2C9, sequence (P11712 whole entry): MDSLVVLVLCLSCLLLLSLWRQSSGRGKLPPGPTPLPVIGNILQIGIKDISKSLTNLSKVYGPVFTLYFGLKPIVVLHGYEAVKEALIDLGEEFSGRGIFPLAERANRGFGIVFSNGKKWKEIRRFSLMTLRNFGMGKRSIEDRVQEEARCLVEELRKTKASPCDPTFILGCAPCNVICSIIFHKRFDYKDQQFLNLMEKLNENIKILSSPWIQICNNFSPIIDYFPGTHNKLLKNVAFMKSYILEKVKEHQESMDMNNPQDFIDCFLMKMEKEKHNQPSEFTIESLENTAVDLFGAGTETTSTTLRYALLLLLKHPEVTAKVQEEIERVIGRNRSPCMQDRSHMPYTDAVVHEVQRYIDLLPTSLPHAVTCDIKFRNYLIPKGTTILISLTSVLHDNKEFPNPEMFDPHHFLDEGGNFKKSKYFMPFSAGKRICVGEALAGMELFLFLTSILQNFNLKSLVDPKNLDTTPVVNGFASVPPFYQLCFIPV
Cytochrome P450 3A5, sequence (P20815 whole entry): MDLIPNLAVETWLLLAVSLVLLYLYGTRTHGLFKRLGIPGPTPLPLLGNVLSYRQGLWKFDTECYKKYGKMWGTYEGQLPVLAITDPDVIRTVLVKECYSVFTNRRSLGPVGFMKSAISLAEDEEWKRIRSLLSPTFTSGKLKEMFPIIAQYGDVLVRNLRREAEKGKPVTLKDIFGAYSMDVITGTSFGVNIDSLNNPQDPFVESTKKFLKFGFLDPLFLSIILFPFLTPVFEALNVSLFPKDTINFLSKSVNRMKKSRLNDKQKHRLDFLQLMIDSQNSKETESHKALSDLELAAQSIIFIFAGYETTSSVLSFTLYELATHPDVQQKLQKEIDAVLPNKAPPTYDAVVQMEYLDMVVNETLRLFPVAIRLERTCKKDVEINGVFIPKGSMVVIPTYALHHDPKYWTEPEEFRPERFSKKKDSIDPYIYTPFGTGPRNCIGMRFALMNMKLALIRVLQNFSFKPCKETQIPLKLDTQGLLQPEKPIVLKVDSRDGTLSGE
Cytochrome P450 2D6, sequence (P10635 whole entry): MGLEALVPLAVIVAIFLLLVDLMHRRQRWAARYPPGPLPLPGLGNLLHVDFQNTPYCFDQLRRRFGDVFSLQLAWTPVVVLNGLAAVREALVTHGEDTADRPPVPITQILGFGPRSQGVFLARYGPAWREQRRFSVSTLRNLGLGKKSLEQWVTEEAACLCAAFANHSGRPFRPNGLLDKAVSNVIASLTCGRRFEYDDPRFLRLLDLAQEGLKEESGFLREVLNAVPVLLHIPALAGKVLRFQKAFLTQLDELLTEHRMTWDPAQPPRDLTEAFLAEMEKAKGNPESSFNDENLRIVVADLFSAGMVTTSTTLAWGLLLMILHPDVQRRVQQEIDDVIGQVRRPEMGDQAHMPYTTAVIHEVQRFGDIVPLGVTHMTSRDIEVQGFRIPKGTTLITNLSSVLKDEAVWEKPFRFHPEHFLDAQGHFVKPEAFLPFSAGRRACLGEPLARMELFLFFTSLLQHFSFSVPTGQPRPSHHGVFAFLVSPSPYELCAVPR
Cytochrome P450 3A4, sequence (P08684 whole entry): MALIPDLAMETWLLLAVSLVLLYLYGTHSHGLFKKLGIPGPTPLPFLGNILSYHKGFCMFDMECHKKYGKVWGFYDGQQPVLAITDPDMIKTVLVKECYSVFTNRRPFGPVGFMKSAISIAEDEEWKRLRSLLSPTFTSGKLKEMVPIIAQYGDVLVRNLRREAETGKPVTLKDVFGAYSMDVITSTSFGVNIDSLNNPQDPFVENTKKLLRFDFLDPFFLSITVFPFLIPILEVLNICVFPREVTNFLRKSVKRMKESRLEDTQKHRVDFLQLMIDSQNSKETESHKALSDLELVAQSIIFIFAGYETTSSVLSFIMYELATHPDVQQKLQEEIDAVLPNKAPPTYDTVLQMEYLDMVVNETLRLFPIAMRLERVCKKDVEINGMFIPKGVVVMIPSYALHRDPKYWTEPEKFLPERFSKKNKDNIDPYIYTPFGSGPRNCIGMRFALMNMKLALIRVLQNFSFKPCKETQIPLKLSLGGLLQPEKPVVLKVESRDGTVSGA

- Drug metabolism (Liver microsome): metabolite_detected
- Drug metabolism [1]: metabolite_not_detected
- Drug metabolism (Plasma): metabolite_detected
- Drug metabolism (Cytochrome P450 2C9): metabolite_not_detected
- Drug metabolism (Cytochrome P450 2D6): metabolite_not_detected
- Drug metabolism [2]: metabolite_detected
- Drug metabolism [3]: metabolite_detected
- Drug metabolism (Cytochrome P450 3A4): metabolite_not_detected
- Drug metabolism (Cytochrome P450 3A5): metabolite_not_detected
- Drug metabolism [4]: metabolite_not_detected
SMILES: COc1ccc2nc(COc3ccc(C[14CH]4SC(=O)NC4=O)cc3)n(C)c2c1.Cl (racemic)

Reference: ChEMBL document CHEMBL3526048, “In vitro metabolism of rivoglitazone, a novel peroxisome proliferator-activated receptor γ agonist, in rat, monkey, and human liver microsomes and freshly isolated hepatocytes” (Drug Metab Dispos, 2011)
